CHOP inh – CHOP inhibition in unfolded protein response; AID 2732; CHO-K1 CHOP-promoter luciferase, tunicamycin-induced, 15-18 h; 3.8% of 220,000 active; inhibition, % at 10 µM;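 active = compounds that reduced the stress-induced luciferase reporter signal by more than about 70% of percent inhibition, limit read from the data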;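 note: 0% = tunicamycin plus vehicle and 100% = wells without tunicamycin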
CSC inhib – blocks cancer stem cells; cancer stem cell-like cells viability, luminescence; inhibition, % at 7.5 µM; 1.1% of 300,000 active; AID 2717; in the data active = inhibition above about 75%; inconclusive = no clear call, values can overlap the other calls; tested in HMLE shEcad cells
T cruzi inh – blocks replication of Trypanosoma cruzi | inhibition, % (test concentration not listed) | AID 1885 | 1.4% of 300,000 active | T. cruzi beta-gal in NIH3T3, luminescence, 90 h;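 active = mean inhibition across valid replicates above about 55%, limit read from the data; inconclusive = mean below that limit but half or more replicates reach it; inactive = mean below it, under half of replicates reach it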;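 note: signal also drops with host cell toxicity which is not excluded here; 0% = plate median of DMSO wells and 100% = zero luminescence signal; higher percent means less beta-gal luminescence so fewer parasites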
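Assay system: NIH/3T3 host cells with β-galactosidase reporter T. cruzi; input: 5,000 host fibroblasts per well; compound: single 50 nL compound addition per well in DMSO; timing: ≥90 h infection period, 3 h prior cell attachment; measured by: GalScreen β-gal luminescence, detergent lysis, 60 min; evaluation: percent inhibition of parasite-derived β-gal signal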
Beta apoptosis – beta cell apoptosis inhibition | INS-1E cytokine-induced death, ATP luminescence, 48 h; percent of positive-control rescue, neutral wells zero | protection from apoptosis, % (concentration not given with the values) | 0.8% of 300,000 active;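 active = Every replicate reaches about 75%, or at least half do and their mean reaches it too, limit read from the data; inconclusive = At least half of replicates reach the limit but their mean does not; inactive = Under half of replicates reach the limit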;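 note: 0% = cytokine-treated negative control wells and 100% = positive control rescue; higher means more ATP so stronger rescue from cytokine killing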
GRIN3A LBD mod – modulates the human NR3A ligand-binding domain. NR3A LBD differential scanning fluorimetry, Tm shift; 0% = protein alone, 100% = glycine-bound protein. Tm shift relative to glycine control, % at 25 µM. 2.5% of 340,000 active;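 active = melting temperature shift of at least 10% of the positive control shift, at one fixed dose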
PREPL inhibitor – inhibitors of human prolyl oligopeptidase-like enzyme PREPL; AID 2751; recombinant PREPL, fluorescence polarization activity-based probe; inhibition, % at 5.96 µM; Q4J6C6; 0.68% of 320,000 active; in the data active = inhibition above about 43%;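 note: 0% = enzyme with DMSO and 100% = wells lacking enzyme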
Target sequence (Q4J6C6 whole entry, looked up): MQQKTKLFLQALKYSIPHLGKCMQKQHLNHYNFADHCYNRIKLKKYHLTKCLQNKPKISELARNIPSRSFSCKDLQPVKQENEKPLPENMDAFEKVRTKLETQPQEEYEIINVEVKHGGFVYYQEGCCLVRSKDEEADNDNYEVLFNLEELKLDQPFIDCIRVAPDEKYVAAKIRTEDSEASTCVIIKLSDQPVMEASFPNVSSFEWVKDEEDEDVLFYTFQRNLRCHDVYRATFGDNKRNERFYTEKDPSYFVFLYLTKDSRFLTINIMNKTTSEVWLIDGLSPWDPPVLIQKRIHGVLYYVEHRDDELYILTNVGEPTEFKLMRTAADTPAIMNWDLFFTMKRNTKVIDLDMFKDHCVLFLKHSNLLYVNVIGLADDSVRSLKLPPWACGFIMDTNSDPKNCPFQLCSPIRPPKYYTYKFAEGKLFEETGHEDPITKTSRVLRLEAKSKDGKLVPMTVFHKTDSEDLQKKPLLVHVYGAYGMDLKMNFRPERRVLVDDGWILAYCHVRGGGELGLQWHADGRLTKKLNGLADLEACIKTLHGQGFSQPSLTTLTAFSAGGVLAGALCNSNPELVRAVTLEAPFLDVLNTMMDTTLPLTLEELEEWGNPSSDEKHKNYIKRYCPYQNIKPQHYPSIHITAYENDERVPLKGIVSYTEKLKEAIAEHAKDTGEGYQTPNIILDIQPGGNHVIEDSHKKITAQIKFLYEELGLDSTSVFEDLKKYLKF
The depositor's hits bear a star; ? = inconclusive; nt = not tested or not shown. Shown are actives, neighbours in structure and some others; about 6.7% of the full set was active somewhere.

SMILES	CHOP inh	CSC inhib	T cruzi inh	Beta apoptosis	GRIN3A LBD mod	PREPL inhibitor
O=C(CSc1nc(-c2ccc(F)cc2)nc2c1Cc1ccccc1O2)Nc1cccc(C(=O)O)c1	20.6	nt	25.8	nt	19.0*	nt
COc1cccc(C2=NCCc3cc4c(cc32)OCO4)c1OC	24.2	-12.4	8.5	-0.7	-5.0	-6.4
O=S(=O)(c1ccc(NC(=S)Nc2ccccc2)cc1)N1CCOCC1	12.7	-1.1	-30.6	nt	3.3	-5.0
O=C(CCNS(=O)(=O)c1ccc(Br)cc1)NCc1ccco1	nt	-7.5	-4.4	-7.2	2.2	5.8
Cc1cc2cc(CCNC(=O)c3ccc(S(=O)(=O)N4CCOCC4)cc3)c(=O)[nH]c2cc1C	70.6*	-20.5	7.1	0.8	0.0	-10.7
CCCCC[C@H](O)/C=C/[C@H]1[C@H](O)CC(=O)[C@@H]1CCCCCCC(=O)O	nt	-0.3	15.2	nt	nt	31.6
O=C(CSc1nc(-c2ccccc2)nc2ccc(F)cc12)Nc1cccc(C(=O)O)c1	0.7	-7.5	1.9	-2.6	12.4*	-3.0
Cc1cccc(N2C(=S)N=C(Nc3c(C)cccc3C)C23CCOC(C)(C)C3)c1 (configuration not stated)	-1.6	-10.7	7.3	82.4*	0.2	12.0
CCOC(=O)c1cnn(-c2cc(C)nc3c(-c4ccc(Cl)cc4)c(C)nn23)c1N	83.9*	nt	nt	nt	nt	nt
COc1ccc(C(=O)O/N=C2\C(=O)N(C)c3ccccc32)cc1	nt	-2.6	-16.6	-20.6	2.8	5.5
O=C(COc1coc(CN2CCCc3ccccc32)cc1=O)Nc1ccccc1	nt	-8.2	-2.5	3.9	-0.3	2.5
CC(C)c1ccc(-c2nc(N3CCCCCC3)nc3n[nH]c(N)c23)cc1	80.4*	-2.9	28.0	1.4	-0.6	3.0
CCOC(=O)c1c(N)sc(C(O)(C(F)(F)F)C(F)(F)F)c1-c1ccc(F)cc1	78.0*	43.1	0.2	-20.1	0.5	8.1
CCOC(=O)N/N=C\c1ccc(-c2cc(Cl)ccc2Cl)o1	-18.5	10.1	32.9	-5.8	-13.5	14.1
CC(=O)Nc1nc(C)c(CCC2OCCO2)c(=O)[nH]1	3.7	-8.1	-11.0	-10.1	12.1*	4.0
Cc1cccc(-c2cc3nc4c(c(N5CCOCC5)n3n2)CCCC4)c1	20.5	-6.4	43.2	1.8	-10.0	24.5
COCC(C)n1c(SCc2cc(=O)n3cc(C)ccc3n2)nc2ccccc2c1=O (configuration not stated)	6.3	11.2	6.1	1.8	-0.6	-2.7
O=C(Nc1ccc(S(=O)(=O)N2CCOCC2)cc1)c1ccc(S(=O)(=O)N2CCOCC2)cc1	nt	0.6	-3.0	-4.6	-4.5	0.4
N=C1S/C(=C\c2ccco2)C(=O)N1c1nccs1	-1.9	nt	55.8*	14.5	-1.1	8.8
CCn1c2ccccc2c2cc(/C=N/NC(=O)c3ccccc3)ccc21	7.3	46.0	28.4	13.9	-3.4	21.3
CN1c2ccccc2Oc2nnc(Cl)cc21	27.5	-8.4	-5.2	-3.5	-2.5	-1.1
N#Cc1c(-c2ccccc2)nc(SCc2ccc(Cl)cc2)[nH]c1=O	nt	104.3*	-19.6	-11.2	nt	9.2
CCOC(=O)N/N=C\c1ccc([N+](=O)[O-])o1	-10.5	2.1	75.0*	-9.3	-3.9	1.0
O=C(Nc1cccc([N+](=O)[O-])c1)c1ccc2nc(N3C(=O)CCC3=O)sc2c1	37.9	-9.7	-9.7	2.5	-1.9	5.1
CCC(=O)NNC(=S)NC(=O)c1ccc(C)cc1	44.3	-7.9	-2.0	5.4	0.2	-1.3
SMILES	CHOP inh	CSC inhib	T cruzi inh	Beta apoptosis	GRIN3A LBD mod	PREPL inhibitor
O=S(=O)(c1cccc2nonc12)N1CCN(c2ccccc2F)CC1	16.1	-7.9	-10.1	-14.2	-1.3	4.8
CC(=O)CCc1ccc(OCC(=O)Nc2cccc(S(=O)(=O)N(C)c3ccccc3)c2)cc1	nt	nt	nt	nt	-1.4	nt
CCCCn1nnc(NC(=O)c2ccc([N+](=O)[O-])cc2Cl)n1	14.3	-3.3	8.2	-1.6	-1.2	-1.7
O=C(CCCN1C(=O)c2ccccc2C1=O)NCc1cccnc1	0.9	-6.9	3.3	0.8	-0.3	9.5
CN(CC(=O)Nc1ccc(F)cc1)C(=O)c1cn(-c2ccccc2)nc1-c1cccs1	nt	nt	nt	-0.8	23.6*	-53.2
Cc1cc(/C=C2/SC(=S)N(c3cccc(Cl)c3)C2=O)c(C)n1-c1cccnc1	nt	nt	21.2	125.1*	3.5	7.8

High-throughput results from PubChem.
